# Screening data: PubChem BioAssay, several laboratories
# CHOP inhibitor – inhibitors of CHOP induction in ER stress response; actives 3.8% (n = 220,000); CHO-K1 CHOP-promoter luciferase, tunicamycin-induced, 15-18 h; AID 2732; inhibition, % at 10 µM;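 active means compounds that reduced the stress-induced luciferase reporter signal by more than about 70% of percent inhibition, limit read from the data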;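 further: 0% = tunicamycin plus vehicle and 100% = wells without tunicamycin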
# Arbovirus inh – blocks arbovirus infection | arbovirus infection cell-based antiviral screen | inhibition, % at 10 µM | actives 0.37% (n = 200,000); in the data active means inhibition above about 30%
# PKD1 inh – inhibitors of human PKD1 kinase | Q15139 | PKD1 kinase fluorescence polarization assay | inhibition, % (test concentration not listed) | actives 0.056% (n = 200,000) | AID 797
# Rad51 HR inh – Rad51 (human) homologous recombination inhibition. Q06609. inhibition, % at 10 µM. AID 1385. actives 0.085% (n = 200,000). hRad51 DNA strand exchange, fluorescence dequenching;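 active means inhibition above 40% at the single screening dose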;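 further: 0% = DMSO control wells and 100% = blanks with heterologous ssDNA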
# Target sequence (Q06609 whole entry, looked up): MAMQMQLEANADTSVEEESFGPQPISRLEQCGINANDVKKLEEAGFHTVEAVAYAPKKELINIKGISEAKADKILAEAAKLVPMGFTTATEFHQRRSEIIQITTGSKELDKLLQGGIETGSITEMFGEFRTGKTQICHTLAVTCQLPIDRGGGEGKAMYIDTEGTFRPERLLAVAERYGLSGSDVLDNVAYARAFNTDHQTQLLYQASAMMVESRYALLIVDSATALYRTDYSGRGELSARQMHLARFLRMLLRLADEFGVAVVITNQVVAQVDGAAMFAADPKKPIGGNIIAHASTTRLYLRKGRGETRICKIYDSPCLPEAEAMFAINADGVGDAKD
#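 Read-out basis: percent inhibition relative to plate controls and blanks / Assay system: human Rad51 nucleoprotein filaments preassembled on unlabelled ssDNA / Timing: filaments 15 min 37 °C, then compound 30 min / Control set: per-plate controls and blanks / Technique: fluorescence dequenching at 485/520 nm / Compound: 10 µM final, single point / Also added: Fluorescein- and BHQ1-tagged 47-mer duplex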
# Wee1 degr inh – human Wee1 degradation inhibition, primary screen; P30291; HeLa Luc-Wee1K328M stability, luciferase luminescence; 100% = proteasome inhibitor MG132 effect; reporter increase, % at 5 µM; actives 1.2% (n = 220,000); AID 1321;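 active means activation above the mean of all tested compounds plus 3 SD, set per screening run, cut at about 8.8% in these data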;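 further: cells exposed to compound for 20 h before luminescence read; 0% = DMSO alone and 100% = MG132 at 30 µM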
# Lmaj promast – reduces viability of Leishmania major promastigotes; resazurin fluorescence viability; inhibition, % at 10 µM; actives 9% (n = 200,000); AID 1063;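 further: promastigotes grown with compound for 44 hours at 28 °C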
# Starred values were filed as active, the others as inactive; x = no result shown; ! = not confirmed by another sample. The list is not random: actives were taken first. Their share in the collection is about 12%. Unless noted, no stated cut-off is given here; in the data, active means inhibition above about 50%; inactive means the rest.
SMILES,CHOP inhibitor,Arbovirus inh,PKD1 inh,Rad51 HR inh,Wee1 degr inh,Lmaj promast
CCOC(=O)C1(CC)NC(c2ccc(OC)cc2OC)C2C(=O)N(C)C(=O)C21 (configuration not stated),17,5,-4,7,-1,0
CC(=O)N(Cc1ccccc1C)c1cccc(C)c1C,-3,0,-1,29,-1,4
Cc1ccc(NC(=O)c2cc3c(=O)oc4ccc(C)cc4c3s2)nc1,18,x,x,19,2,x
N/C(=N\OC(=O)CSc1ccccc1)c1cccc([N+](=O)[O-])c1,-12,0,-6,8,3,81*
CCOC(=O)C1=C(C)Nc2nc(=S)[nH]n2C1c1ccc(Cl)cc1 (configuration not stated),-26,6,0,x,-4,94*
CNS(=O)(=O)c1cnccc1N1CCN(c2cccc(C(F)(F)F)c2)CC1,27,7,-3,3,-2,99*
Cc1ccc2sc(NC(=O)CN3C(=O)c4ccccc4C3=O)nc2c1C,6,12,-4,x,2,-3
Cc1ccccc1C(=O)N/N=C/c1ccc([N+](=O)[O-])s1,59,-28,-10,9,-1,100*
CCN(CC)CCOC(=O)c1ccc(NC(=O)C2(c3ccccc3)CCCC2)cc1,27,-5,-4,4,4,70*
COc1ccccc1NC(=O)c1cc2cc(Br)ccc2cc1O,88*,x,x,-1,-3,x
Cc1ccc(/C=C/C(=O)Nc2ccccc2C(N)=O)cc1,-5,-19,-10,-22,3,1
CCc1ccc(C(=O)COC(=O)c2cccnc2Cl)cc1,-4,-5,-3,19,0,-5
C/C(=N/NC(=O)c1cn(-c2cccc(C)n2)cn1)c1ccc(C)cc1,66,-1,-10,0,2,77*
COc1ccc(CCn2c(=N)c(C(=O)N3CCN(C)CC3)cc3c(=O)n4ccccc4nc32)cc1,-12,-15,8,3,-2,88*
C/C=C1\C(=O)CC2C3CCC4=CC(=O)CC[C@]4(C)C3CC[C@]12C (some centres not stated),12,x,x,x,x,x
O=C(CSc1cccc[n+]1[O-])NN(c1ccccc1)c1ccccc1,5,x,x,-1,1,x
CNC(=O)c1c(C)noc1C,3,1,-6,11,-2,-7
O=C(c1ccccc1Cl)N1CCNCC1,35,3,-6,x,-3,0
COc1ccc(CC(NC(C)=O)C(=O)NC2CCN(c3ncccc3[N+](=O)[O-])CC2)cc1 (configuration not stated),11,8,-2,9,-2,-6
CC(C)CC(=O)NC(=S)Nc1ccc(N2CCCC2)c(Cl)c1,14,x,x,7,10*,x
COc1cnc(SCCC(F)=C(F)F)[nH]c1=O,-5,5,6,9,-2,-11
Cc1ccc2nc(SCC(=O)c3ccc(Cl)s3)[nH]c2c1,71*,3,6,-3,-2,16
O=C(c1ccc(S(=O)(=O)NCc2ccco2)cc1)N1CCN(Cc2ccc3c(c2)OCO3)CC1,0,-12,-4,-34,-4,88*
CCN1CCN(CC(O)COc2ccc3c(c2)CCC3)CC1 (configuration not stated),-14,-6,4,10,-1,84*
COc1ccc(S(=O)(=O)N2CCCN(Cc3cccc(F)c3)CC2)cc1,11,-1,0,x,-2,90*
SMILES,CHOP inhibitor,Arbovirus inh,PKD1 inh,Rad51 HR inh,Wee1 degr inh,Lmaj promast
CCOC(=O)C1=C(N)Oc2cc(C)oc(=O)c2C1c1cccnc1 (configuration not stated),17,3,-13,-5,-2,14
CC(/C=C/c1cccc(Oc2ccc(F)cc2)c1)N(O)C(N)=O (configuration not stated),-12,x,x,x,x,x
Cc1ccc(-c2nn(-c3ccccc3)cc2CSC(=N)N)cc1,60,-32,-10,7,2,100*
CCCOc1ccc(S(=O)(=O)NCCN2CCOCC2)c2ccccc12,29,6,9,-2,-2,66*
Cc1cc(C)c2cc(CN(Cc3nnnn3C3CCCCC3)CC3CCCO3)c(=O)[nH]c2c1 (configuration not stated),71*,-1,-7,1,1,99*
CC(C)CCNC(=S)Nc1ccc([N+](=O)[O-])cc1,38,-21,4,x,0,68*
COc1ccc(NC(=O)CN(C)S(=O)(=O)c2ccccc2)cc1,32,-3,5,-9,-2,2
C=CCc1cc(OC)ccc1OCC(O)CN1CCN(c2ccc(OC)cc2)CC1 (configuration not stated),37,12,6,0,0,16
CC(C)(C)c1ccc(NC(=O)COC(=O)c2ccc([N+](=O)[O-])s2)cc1,53,-2,2,1,2,58*
Cc1ccc(NC(=O)c2cc(C(=O)c3cc(Cl)ccc3O)cn(-c3ccc(C)cc3)c2=O)cc1,68,11,-10,-4,0,99*
Cc1c(C(=O)NCC2CCCO2)oc2ccc(S(=O)(=O)N3CCCC3)cc12 (configuration not stated),11,-1,-15,-8,0,-8
Clc1cc(Br)ccc1OCCN1CCOCC1,21,2,-12,-4,1,93*
CC(=O)C1=NN(c2ccc(Cl)cc2)C(c2ccc3c(c2)OCO3)N(C(C)=O)N1C (configuration not stated),14,x,x,15,4,x
CCC1CSC(Nc2ccc(C(=O)/C=C/c3ccc(Oc4ccccc4)cc3)cc2)=N1 (configuration not stated),14,-8,-9,7,-2,59*
O=C(Nc1nccs1)c1cn(-c2ccccc2)nc1-c1ccccc1,71*,-9,1,1,1,26
CCOC(=O)C1=C(C)NC(=O)NC1c1ccoc1 (configuration not stated),19,16,-5,6,-2,3
Cc1sc2ncnc(SCC(=O)N3c4ccccc4Sc4ccc(Cl)cc43)c2c1C,36,-3,-3,28,-3,2
COc1ccc2o/c(=N/NC(=S)Nc3ccccc3)c(C(N)=O)cc2c1,-23,-6,-7,2,-3,-2
N[C@@H](Cc1cc(I)c(Oc2ccc(O)c(I)c2)c(I)c1)C(=O)O,18,47*!,-9,3,0,-10
O=C(/C=C/c1ccccc1[N+](=O)[O-])N1CCCCC1,11,0,-5,0,9.1*,6
CN(C)CCCOC(=O)COc1ccc(Br)cc1,8,x,x,7,-1,x
CCN(CC)CCOC(=O)c1ccc(NC(=O)/C=C/c2cccs2)cc1,50,-2,-13,-1,3,69*
